Laboratory results: publication PMC10829792 (Cell Reports Medicine, 2024)

Key:
U2932 xenograft mice = experiment: Tumor growth and survival study in U2932 xenograft mice; assay type: in vivo, mouse; settings: romidepsin 1 mg/kg i.p. on days 0 and 6, n = 8
Procedure, shortened: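 Mice bearing U2932 tumours of 100–150 mm³ were randomised. Romidepsin 1 mg/kg i.p. on days 0 and 6, and test compound 5 mg/kg on days 1, 4, 7 and 10, alone or combined. Vehicle group included.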

U2932 cells = experiment: Cell viability, trypan blue assay; assay type: cell-based, human; settings: U2932 cells treated with only romidepsin (10 nM) or γPNA2-NLS (8 μM)
[1] = tested on: DLBCL patient-derived xenograft (PDX) mice; experiment: Tumor growth in DLBCL PDX mice; assay type: in vivo, mouse; settings: γPNA2-NLS 5 mg/kg, romidepsin 1 mg/kg i.p., n = 5 per group
Procedure, shortened: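 DLBCL PDX fragments were serially implanted, reharvested at ~1500 mm³, and grouped at 100–150 mm³. Dosing followed the U2932 xenograft regimen: romidepsin 1 mg/kg i.p. days 0 and 6; test compound 5 mg/kg days 1, 4, 7 and 10. Body weight and tumour volume were recorded daily. Endpoint was tumour volume 1800–2000 mm³.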

Raji cells = experiment: Cell viability, trypan blue assay; assay type: cell-based, human; settings: romidepsin with or without γPNA2-NLS, mean, n = 3
DLBCL PDX tumors = experiment: Histology and immunohistochemistry; assay type: in vivo, mouse; settings: romidepsin study, n = 2 mice per group, n > 4 images
Procedure, shortened: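 DLBCL PDX mice grouped at tumour volume 100–150 mm³. Romidepsin 1 mg/kg i.p. on days 0 and 6; test compound 5 mg/kg on days 1, 4, 7 and 10. Mice euthanized at 1800–2000 mm³.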

γH2AX in HeLa cells = experiment: γH2AX foci assay, immunofluorescence; assay type: cell-based, human; settings: 24 h, γPNA2-NLS 8 μM, bleomycin 50 and 150 μM
Procedure, shortened: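 HeLa cells were seeded at 100,000/well and exposed for 24 h to test compound (8 μM) or bleomycin (50 and 150 μM). Nuclei were stained with NucBlue (25 min, 37°C). Cells were fixed in 4% PFA (10 min, RT), permeabilised with 0.1% Triton X in PBS, and stained with PE-conjugated anti-γH2AX (2 h, 37°C). Read-out was fluorescence microscopy.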

Compound: C/C=C1\NC(=O)[C@H]2CSSCC/C=C/[C@H](CC(=O)N[C@H](C(C)C)C(=O)N2)OC(=O)[C@H](C(C)C)NC1=O [romidepsin]
- reduction of tumor growth (U2932 xenograft mice): 2 fold
- viability, day 4, single treatments (U2932 cells): 50 % viability
- lower tumor volumes / decrease on day 35 [1]: 1.3 fold
- reduction in viability, day 4 (Raji cells): 58%
- caspase-3 activation, fold increase (DLBCL PDX tumors): ~5 fold

Compound: bleomycin
- γH2AX immunofluorescence staining (γH2AX in HeLa cells): increased γH2AX-positive nuclei
